# C8 TRAIL sens: sensitizes caspase-8 expressing cells to TRAIL. NB7+C8 cells + TRAIL, ATPlite viability luminescence. actives 1% (n = 360,000). AID 624354. inhibition (viability loss, TRAIL sensitization), % at 10 µM;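 active = compounds causing at least 50% loss of cell viability in the single-dose screen, relative to plate controls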
# FLuc act counter: affects firefly luciferase, flagging false hits in luciferase stimulation screens; AID 1027; P08659; 200,000 tested, under 10 active; ATPlite luciferase biochemical, luminescence, 10 min; 0 = ATP-free wells, 1 = DMSO control; activation factor at 10 µM;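 active = luciferase activation factor, scaled between plate controls, of at least 2 with compound at 10 µM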
# Target sequence (P08659 whole entry, looked up): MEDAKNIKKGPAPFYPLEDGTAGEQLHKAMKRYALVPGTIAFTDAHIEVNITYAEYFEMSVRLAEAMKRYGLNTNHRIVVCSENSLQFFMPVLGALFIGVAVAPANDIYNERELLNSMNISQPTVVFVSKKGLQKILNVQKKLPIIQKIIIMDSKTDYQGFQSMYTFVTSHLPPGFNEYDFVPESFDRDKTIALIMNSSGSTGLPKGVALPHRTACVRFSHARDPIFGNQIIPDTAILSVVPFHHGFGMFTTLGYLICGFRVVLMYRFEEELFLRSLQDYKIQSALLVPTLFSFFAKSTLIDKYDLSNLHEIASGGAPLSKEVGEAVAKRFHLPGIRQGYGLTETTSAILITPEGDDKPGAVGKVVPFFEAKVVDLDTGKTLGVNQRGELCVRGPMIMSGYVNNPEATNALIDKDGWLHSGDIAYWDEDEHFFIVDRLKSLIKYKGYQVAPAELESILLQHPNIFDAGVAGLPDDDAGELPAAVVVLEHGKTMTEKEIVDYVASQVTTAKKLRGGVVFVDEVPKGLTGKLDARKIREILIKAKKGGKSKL
#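 Assay system – cell-free luciferase reagent · Medium – PBS-based ATP solution · Dosing – test compounds dosed from 2 mM stocks in 100% DMSO · Timing – 10 min, room temperature · Technique – light output (luminescence) · Measure – luminescence gain marking luciferase activators · Controls – No-ATP low control, compound-free enzyme-plus-ATP high control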
# HSP90 inh: HSP90 refolding inhibition in rabbit reticulocyte lysate | inhibition, % at 5.6 µM | actives 0.91% (n = 290,000) | AID 1789 | luciferase refolding luminescence, 3 h;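 active = inhibition above the screen-wide mean plus 3 SD, computed separately per campaign, cut at about 16% in these data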;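 also: 0% = DMSO wells and 100% = 60 µM geldanamycin wells; inhibitors lower the luminescence because luciferase stays unfolded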
# FLuc inhib CS: Photinus pyralis luciferase inhibition counter-screen | P08659 | ATPLite firefly luciferase biochemical luminescence, 10 min | inhibition, % at 10 µM | actives 1.5% (n = 200,000) | AID 1006;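 active = inhibition above about 50% when tested at 10 µM, limit read from the data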
# STAT3 inh: inhibitors of IL-6 induced STAT3 signaling | U3A cells, IL-6 STAT3-luciferase reporter, luminescence; host cell line lacks STAT1 | inhibition, % at 5.5 µM | actives 0.89% (n = 190,000) | AID 862;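 active = inhibition above the mean inhibition across all screened compounds plus 3 SD, cut at about 44% in these data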;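 also: 0% = DMSO only wells and 100% = 100 µM nifuroxazide control wells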
# PPC-1+TRAIL kill: kills PPC-1 cancer cells in the presence of TRAIL | AID 1443 | PPC-1 cells + TRAIL, ATPLite viability luminescence | actives 0.41% (n = 220,000) | cell killing (% activity), % at 4 µM or 5 µM;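 active = cell killing above 50% in the first pass at 4 µM, then a duplicate retest at 5 µM averaging 50% or more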;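 also: plate controls were cells with TRAIL plus DMSO for no effect and medium-only wells lacking cells for full effect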
# PPC1 cytotox: kills PPC-1 cells; shares compounds with PPC-1+TRAIL kill; PPC-1 viability, ATPlite luminescence, overnight; cytotoxicity, % at 5 µM; actives 50% (n = 1,200); AID 1447;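 active = reconfirmed compounds whose average cytotoxicity reaches 50% or more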;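 also: 0% = DMSO-treated cells and 100% = wells holding medium but no cells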
# * = called active by the depositor; nt = not tested or not shown. Hits are enriched below; roughly 2.2% of the tested compounds scored in any of these assays.
SMILES,C8 TRAIL sens,FLuc act counter,HSP90 inh,FLuc inhib CS,STAT3 inh,PPC-1+TRAIL kill,PPC1 cytotox
CCN(CC(=O)Nc1ccc2c(c1)OCCO2)C(=O)c1ccc([N+](=O)[O-])s1,4,nt,nt,nt,nt,nt,nt
CNC(=O)c1cc(Oc2ccc(NC(=O)c3[nH]c(-c4ccccc4)c4c3C(=O)N(C)C4=O)cc2)ccn1,11,nt,nt,nt,nt,nt,nt
NNC(=O)c1cccc(COc2cccc(Br)c2)c1,-9,1,-1,-1,5,12,nt
COc1ccc(/C=C/c2nc3ccccc3n2Cc2ccc(OC)c(OC)c2)cc1,33,0.2,1,83*,-7,56*,55*
Cc1ccc(-c2cc(C(=O)NCc3ccc4c(c3)OCO4)no2)cc1,9,1,2,2,16,9,nt
COc1ccc(OC)c(CC(NC(C)=O)C(=O)NC2CCN(S(=O)(=O)c3ccc(NC(C)=O)cc3)CC2)c1 (stereo unspecified),8,nt,-2,nt,nt,nt,nt
O=S1(=O)CC(N2CCC(c3ccccc3)CC2)CN1Cc1ccccc1 (stereo unspecified),-11,nt,nt,nt,nt,nt,nt
CCN(CC)C(=O)C1=C(C)NC(=S)NC1c1ccc(C)s1 (stereo unspecified),4,1.1,3,-6,6,-6,-13
CCC(=O)Nc1cccc(-c2cn3ccsc3n2)c1,11,0.8,2,22,10,-2,9
COc1ccc(-c2cc(C#N)nc(Oc3ccc(Cl)cc3)n2)cc1,16,1.1,3,-7,9,18,nt
Oc1ccccc1-c1nc2cnccn2c1Nc1ccc2c(c1)OCCO2,-19,1,4,0,-2,4,-1
CN1CCN(CCCNC(=O)c2nnc(Cc3c(F)cccc3Cl)o2)CC1,3,1,6,-2,-2,7,16
CC(NS(=O)(=O)c1ccc2[nH]c(=O)[nH]c2c1)c1ccc(F)cc1 (stereo unspecified),-8,nt,nt,nt,nt,nt,nt
CCOc1cccc(C(=O)Nc2ccccc2OC(F)F)c1,10,1,-1,-4,21,9,13
CSCCC(NC(=O)c1cccc(C)c1)C(=O)OCC(=O)Nc1c(C)nn(-c2ccccc2)c1C (stereo unspecified),12,nt,nt,nt,nt,nt,nt
Nc1ccc(/C=C/c2ccc3ncccc3c2)cc1,47,nt,12,nt,nt,69*,70*
COc1ccc2oc(C(=O)Nc3nc4ccccc4[nH]3)c(C)c2c1,69*,nt,5,nt,nt,59*,54*
N#CCC(=O)Nc1ccc(C(=O)OCC(=O)c2ccc3c(c2)OCO3)cc1,0,nt,nt,nt,nt,nt,nt
CCCn1c(N)c(C(=O)CSc2nnc3ccccn23)c(=O)n(C)c1=O,-9,nt,nt,nt,nt,nt,nt
COc1ccc(C(=O)Nn2c(C)nc3ccccc3c2=O)cc1,-5,nt,7,nt,nt,nt,nt
O=c1[nH]cnc2scc(-c3ccc(-c4ccccc4)cc3)c12,42,0.4,2,60*,33,58*,60*
COC(=O)c1nc2ccc(N3CCOCC3)cc2c(C)c1C(=O)OC,63*,0.1,4,87*,11,46,49
COCCn1c(C)cc(C(=O)CSc2nncn2-c2ccccc2)c1C,6,0.6,0,40,0,3,nt
O=C(Cn1c(Cn2c(-c3cnccn3)nc3ccccc32)nc2ccccc21)c1ccc(OC(F)(F)F)cc1,14,nt,nt,nt,nt,nt,nt
Clc1ccc(-c2nc3nc4ccccc4nc3n2Cc2ccco2)cc1,39,0.9,3,11,4,-10,6
SMILES,C8 TRAIL sens,FLuc act counter,HSP90 inh,FLuc inhib CS,STAT3 inh,PPC-1+TRAIL kill,PPC1 cytotox
O=C(OCc1ccccc1)c1cnc(Cl)c(Cl)c1,-1,nt,1,nt,nt,nt,nt
COc1cccc(-c2noc(-c3ccc4c(c3)OCO4)n2)c1,66*,0.2,-4,82*,72*,60*,62*
COc1ccccc1NC(=O)CC(=O)c1ccccc1,-22,nt,-7,nt,nt,nt,nt
COc1ccc(OCC(=O)Nc2cc(NC(=O)c3ccco3)ccc2OC)cc1,-17,nt,4,nt,nt,nt,nt
Cn1cc(C(=O)N2CCCC(Nc3ccc(F)cc3)C2)c2ccccc21 (stereo unspecified),4,nt,4,nt,nt,nt,nt
CC(=O)Nc1nc2cc(N)ccc2s1,10,nt,nt,nt,nt,nt,nt
COc1ccc(CCCN2CCC(CN3C(=S)NC[C@@H]3Cc3ccccc3)CC2)cc1OC,-7,nt,nt,nt,nt,nt,nt
O=C(Nc1ccc2c(c1)OCO2)Nc1ccc2c(c1)OCO2,23,0.6,-4,40,6,25,13
COc1ccc(NC(=O)CSc2ccc3ccccc3c2)cc1S(=O)(=O)N1CCCCC1,25,1,-4,2,-10,5,nt
O=C(Nc1nc(-c2ccccn2)cs1)C12CC3CC(CC(O)(C3)C1)C2,60*,0.2,3,83*,-9,45,40
O=C(C=Cc1ccccc1)c1c[nH]c2ccccc2c1=O,24,nt,nt,nt,nt,nt,nt
Cc1noc(C)c1C(=O)OCC(=O)Nc1ccccc1SCC#N,-3,nt,nt,nt,nt,nt,nt
Cc1ccc(Nc2nc(N)nc(CCl)n2)c(C)c1,96*,nt,0,nt,nt,92*,92*
O=C1C=C(Nc2ccccc2)C(=O)c2ccccc21,47,0.6,3,44,1,36,33
Cn1c(C(=O)Nc2ccc3c(c2)OCCO3)cc2sccc21,56*,0.2,4,81*,31,42,40
Cc1ccccc1C1=NC(C(F)(F)F)(C(F)(F)F)c2c(n(C)c(=O)n(C)c2=O)N1,2,1.1,0,-6,-3,1,nt
O=C(CCN1C(=O)c2ccccc2C1=O)Nc1ccc(-c2cn3ccsc3n2)cc1,-1,0.7,0,26,19,8,nt
COc1ccc(-c2cc(=Nc3ccc(C(=O)O)cc3)c3cc(C)ccc3o2)cc1,47,0.4,2,58*,18,12,17
O=C(N/N=C/c1ccc(Cl)c([N+](=O)[O-])c1)c1cc(-c2ccc3c4c(cccc24)CC3)n[nH]1,10,nt,0,nt,nt,42,33
NC(=O)c1ccccc1N/C=C/C(=O)c1ccc(F)cc1,71*,0.1,0,90*,39,63*,58*
COc1ccc(OCC(=O)N/N=C/C=C/c2ccccc2)cc1,54*,0.2,1,81*,4,39,40
CC1=C(C)CC(C(=O)NC2CCN(C(C)C)CC2)C(C(=O)O)C1 (stereo unspecified),4,nt,-3,nt,nt,nt,nt
COc1ccc(C(=O)Nc2ccccc2C(=O)N/N=C/c2ccccn2)cc1OC,85*,nt,4,nt,nt,75*,75*
O=C(NCc1ccc2c(c1)OCO2)c1cc(-c2ccccc2)on1,-1,1,0,-2,0,21,13
Nc1c(-c2ccccc2)cnc2cc(-c3ccccc3)nn12,65*,0.1,-2,86*,34,53*,60*
Cc1nn(-c2nc3ccccc3[nH]2)c(=O)c2ccccc12,96*,0,99*,97*,112*,97*,97*
CC12CN3CC(C)(CN(C1)C3c1ccccc1F)C2 (stereo unspecified),5,nt,-2,nt,nt,0,nt
O=C(Nc1cccc2ccccc12)c1ccc2sc([C@H]3C[C@H](O)[C@@H](CO)O3)nc2c1,-13,nt,nt,nt,nt,nt,nt
